Reference: ChEMBL document CHEMBL1649578, “Biofilm formation and effect of caspofungin on biofilm structure of Candida species bloodstream isolates” (2009)
≈ marks a conversion by molar mass, not a printed value. Calls of active or inactive are those of the source. The calls are words filed in the database; no cut-off is given here.

Columns and labels:
Candida tropicalis [1] = experiment: Antifungal activity against Candida tropicalis isolate CT8 planktonic cells after 48 hrs by broth microdilution method; assay type: functional; conditions: isolate CT8, 48 h
Outline: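 CLSI broth microdilution in RPMI 1640; isolate plated on Sabouraud dextrose agar 24 h at 37°C. Drug stock in sterile saline diluted in RPMI, 16 to 0.0625 μg/ml tested. MIC read at 48 h as lowest concentration giving significant turbidity reduction versus control well.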

Candida parapsilosis [2] = experiment: Antifungal activity against Candida parapsilosis isolate CP1 biofilm assessed as viable fungal count per cm2 of silicone disk at 32 ug/ml after 48 hrs […]; assay type: functional
Outline: (§1)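 Biofilms grown on serum-preconditioned silicone disks in RPMI 1640 for 24 h, PBS-washed, then exposed 48 h at 35°C on a rocker to caspofungin doubling dilutions spanning 0.25–128 μg/ml. Disks washed and sonicated/vortexed in PBS to release cells. Suspensions diluted in Butterfield buffer and plated on Sabouraud dextrose agar. Viable counts from three disks averaged as CFU/cm2.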

Candida albicans [3] = experiment: Antifungal activity against Candida albicans isolate CA4 biofilm assessed as viable fungal count per cm2 of silicone disk at 4 ug/ml after 48 hrs […]; assay type: functional; outline: as §1
Candida parapsilosis [4] = experiment: Antifungal activity against Candida parapsilosis isolate CP1 planktonic cells after 48 hrs by broth microdilution method; assay type: functional; conditions: Lodderomyces parapsilosis, isolate CP1, 48 h
Outline: (§2)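 Isolates grown on Sabouraud dextrose agar 24 h at 37°C. MIC is the lowest concentration giving a significant turbidity reduction versus control at 48 h.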

Candida tropicalis [5] = experiment: Ratio of SMIC for Candida tropicalis isolate CT8 biofilm to MIC for Candida tropicalis isolate CT8 planktonic cells; assay type: functional
Candida parapsilosis [6] = experiment: Antifungal activity against Candida parapsilosis isolate CP1 biofilm assessed as viable fungal count per cm2 of silicone disk at 2 ug/ml after 48 hrs […]; assay type: functional; outline: as §1
Candida parapsilosis [7] = experiment: Antifungal activity against Candida parapsilosis isolate CP1 biofilm assessed as viable fungal count per cm2 of silicone disk at 0.25 ug/ml after 48 hrs […]; assay type: functional; outline: as §1
Candida parapsilosis [8] = experiment: Antifungal activity against Candida parapsilosis isolate CP1 biofilm assessed as change in cellular morphology at 1 ug/ml after 48 hrs by scanning electron microscopy; assay type: functional, organism-based
Outline: (§3)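 Silicone disks preconditioned 24 h at 37°C in heat-inactivated human serum, seeded with 1 × 10^6 CFU/ml in MOPS-buffered RPMI 1640 (pH 7.0), 1.5 h attachment at 37°C with shaking, then grown 24 h. Washed biofilms exposed to 1.0, 16 or 128 μg/ml caspofungin in RPMI 1640, 48 h at 35°C on a rocker. Untreated controls in RPMI only. Fixed in 5% glutaraldehyde/cacodylate (pH 6.2), ethanol-dehydrated, HMDS air-dried, examined by SEM. Run in triplicate.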

Candida albicans [9] = experiment: Ratio of SMIC for Candida albicans isolate CA4 biofilm to MIC for Candida albicans isolate CA4 planktonic cells; assay type: functional
Candida albicans [10] = experiment: Antifungal activity against Candida albicans isolate CA4 planktonic cells after 48 hrs by broth microdilution method; assay type: functional; conditions: isolate CA4, 48 h; outline: as §2
Candida albicans [11] = experiment: Antifungal activity against Candida albicans isolate CA4 biofilm assessed as viable fungal count per cm2 of silicone disk at 0.25 ug/ml after 48 hrs […]; assay type: functional; outline: as §1
Candida tropicalis [12] = experiment: Antifungal activity against Candida tropicalis isolate CT8 biofilm after 48 hrs by XTT assay; assay type: functional; conditions: isolate CT8, 48 h
Outline: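 Biofilms of clinical bloodstream isolates grown 24 h in RPMI 1640 (MOPS, pH 7.0) on human-serum-preconditioned silicone disks, after 1.5 h attachment at 37°C from 1 × 10^6 CFU/ml. Washed disks exposed 48 h at 35°C on rocker to 10 doubling dilutions, 0.25–128 μg/ml. XTT-menadione reduction 2 h at 37°C, A490; concentration giving 50% reduction of metabolic activity vs drug-free control; triplicate.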

Candida albicans [13] = experiment: Antifungal activity against Candida albicans isolate CA4 biofilm assessed as viable fungal count per cm2 of silicone disk at 1 ug/ml after 48 hrs […]; assay type: functional; outline: as §1
Candida tropicalis [14] = experiment: Antifungal activity against Candida tropicalis isolate CT8 biofilm assessed as viable fungal count per cm2 of silicone disk at 0.5 ug/ml after 48 hrs […]; assay type: functional; outline: as §1
Candida tropicalis [15] = experiment: Antifungal activity against Candida tropicalis isolate CT8 biofilm assessed as change in cellular morphology at 128 ug/ml after 48 hrs by scanning electron microscopy; assay type: functional, organism-based; outline: as §3
Candida parapsilosis [16] = experiment: Ratio of SMIC for Candida parapsilosis isolate CP1 biofilm to MIC for Candida parapsilosis isolate CP1 planktonic cells; assay type: functional
Candida albicans [17] = experiment: Antifungal activity against Candida albicans isolate CA4 biofilm assessed as assessed as decrease in preformed fungal biofilm formation at 128 ug/ml after 48 hrs by scanning electron microscopy; assay type: functional, organism-based; outline: as §3
Candida tropicalis [18] = experiment: Antifungal activity against Candida tropicalis isolate CT8 biofilm assessed as viable fungal count per cm2 of silicone disk at 2 ug/ml after 48 hrs […]; assay type: functional; outline: as §1
Candida albicans [19] = experiment: Antifungal activity against Candida albicans isolate CA4 biofilm assessed as viable fungal count per cm2 of silicone disk at 0.5 ug/ml after 48 hrs […]; assay type: functional; outline: as §1
Candida tropicalis [20] = experiment: Antifungal activity against Candida tropicalis isolate CT8 biofilm assessed as viable fungal count per cm2 of silicone disk at 32 ug/ml after 48 hrs […]; assay type: functional; outline: as §1
Candida parapsilosis [21] = experiment: Antifungal activity against Candida parapsilosis isolate CP1 biofilm assessed as change in cellular morphology at 16 ug/ml after 48 hrs by scanning electron microscopy; assay type: functional, organism-based; outline: as §3
Candida albicans [22] = experiment: Antifungal activity against Candida albicans isolate CA4 biofilm assessed as viable fungal count per cm2 of silicone disk at 64 ug/ml after 48 hrs […]; assay type: functional; outline: as §1
Candida parapsilosis [23] = experiment: Antifungal activity against Candida parapsilosis isolate CP1 biofilm assessed as viable fungal count per cm2 of silicone disk at 16 ug/ml after 48 hrs […]; assay type: functional; outline: as §1
Candida albicans [24] = experiment: Antifungal activity against Candida albicans isolate CA4 biofilm assessed as viable fungal count per cm2 of silicone disk at 128 ug/ml after 48 hrs […]; assay type: functional; outline: as §1

Q: How did the MIC (Candida tropicalis [1]) turn out when CC[C@H](C)C[C@H](C)CCCCCCCCC(=O)N[C@H]1C[C@@H](O)[C@@H](NCCN)NC(=O)[C@@H]2[C@@H](O)CCN2C(=O)[C@H]([C@H](O)CCN)NC(=O)[C@H]([C@H](O)[C@@H](O)c2ccc(O)cc2)NC(=O)[C@@H]2C[C@@H](O)CN2C(=O)[C@H]([C@@H](C)O)NC1=O [CASPOFUNGIN] was run?
A: 0.0625 µg/mL (≈ 0.0572 µM)

Q: What about the log10cfu (Candida parapsilosis [2]) of the same compound?
A: 4.2

Q: And the log10cfu (Candida albicans [3])?
A: 5.3

Q: And the MIC (Candida parapsilosis [4])?
A: 0.25 µg/mL (≈ 0.229 µM)

Q: What about the Ratio (Candida tropicalis [5]) of the same compound?
A: 16

Q: And the log10cfu (Candida parapsilosis [6])?
A: 0

Q: And the log10cfu (Candida parapsilosis [7])?
A: 0

Q: And the Activity (Candida parapsilosis [8])?
A: inactive

Q: What about the Ratio (Candida albicans [9]) of the same compound?
A: 2

Q: And the MIC (Candida albicans [10])?
A: 0.0625 µg/mL (≈ 0.0572 µM)

Q: And the log10cfu (Candida albicans [11])?
A: 4.4

Q: And the MIC (Candida tropicalis [12])?
A: 0.25 µg/mL (≈ 0.229 µM)

Q: And the log10cfu (Candida albicans [13])?
A: 3.3

Q: What about the log10cfu (Candida tropicalis [14]) of the same compound?
A: 6.2

Q: What about the Activity (Candida tropicalis [15]) of the same compound?
A: inactive

Q: What about the Ratio (Candida parapsilosis [16]) of the same compound?
A: 2

Q: And the Activity (Candida albicans [17])?
A: Active

Q: What about the log10cfu (Candida tropicalis [18]) of the same compound?
A: 5.9

Q: And the log10cfu (Candida albicans [19])?
A: 3.4

Q: What about the log10cfu (Candida tropicalis [20]) of the same compound?
A: 5.4

Q: And the Activity (Candida parapsilosis [21])?
A: Active

Q: What about the log10cfu (Candida albicans [22]) of the same compound?
A: 4.6

Q: What about the log10cfu (Candida parapsilosis [23]) of the same compound?
A: 4.5

Q: What about the log10cfu (Candida albicans [24]) of the same compound?
A: 3.5
